Our source for the MIC and Protection values is ChEMBL document CHEMBL1131231, “New azole antifungals. 2. Synthesis and antifungal activity of heterocyclecarboxamide derivatives of 3-amino-2-aryl-1-azolyl-2-butanol” (1998).

The structures appear in SMILES notation. Converted amounts (≈) assume the structure as drawn.

By MIC is commonly meant the smallest concentration in the dilution series that meets the test's criterion for growth inhibition. A high value points to a less susceptible organism.

Common to all, as to format: functional
Assay [1] in a line: The compound was tested in vitro for antifungal activity against 10 yeasts. In outline: (§1)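 Agar dilution on Kimmig's agar with 0.5% glycerol; ATCC or clinical isolates, inocula at 10⁵ cfu/mL. Drugs from 800 μg/mL stock in 50% ethanol, 2-fold serial dilutions 80 to 0.03 μg/mL in plates. Incubated 25 °C, 48 h for yeasts, 120 h for filamentous fungi. Value is geometric mean of MICs (μg/mL); >80 taken as 160, ≤0.03 as 0.03.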

A short description of assay [2]: The compound was tested in vitro for antifungal activity against 6 filamentous fungi. In outline:
as §1

Assay [3] has as its system Candida albicans. Kind of assay: In vivo antifungal activity against murine candidosis model after peroral administration with 0.5 mg/kg at various time intervals. (percent protection for 100% mortality with untreated group). To be noted: route oral. The method in brief: (§2)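 Male mice, groups of 10, infected iv with 0.2 mL Candida albicans at (2–8) × 10⁷ cfu/mL. Oral suspension in 1% Tween + 0.2% carboxymethylcellulose in water, given 1, 4 and 24 h post-infection; vehicle controls and a fluconazole group at the same dose. Survival scored on days 1, 2, 3, 5, 7, 9, reported as % surviving on the day untreated, or fluconazole-treated, mortality reached 100%.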

Assay [4] relates to Candida albicans. The assay is described as follows: In vivo antifungal activity against murine candidosis model after peroral administration with 0.5 mg/kg at various time intervals. (percent protection for 100% mortality with fluconazole-treated group.). To be noted: route oral. The method in brief: as §2

Turning to `Cc1c(C(=O)N[C@H](C)[C@](O)(Cn2cncn2)c2ccc(F)cc2F)cnn1C`, the MIC in assay [1] and in assay [2] was above 80 µg/mL each time.
For `C[C@@H](NC(=O)c1sc(-c2ccc(Cl)cc2)nc1C(F)(F)F)[C@](O)(Cn1cncn1)c1ccc(F)cc1F`, the results for the MIC in assay [1] and in assay [2] were 2 µg/mL (≈ 3.58 µM) and 8.9 µg/mL (≈ 16 µM), respectively. Moreover, the Protection is listed as 100% in the assay with Candida albicans [3] and below 70% in the assay with Candida albicans [4].
`Cc1nc(-c2ccc(C#N)cc2)sc1C(=O)N[C@H](C)[C@](O)(Cn1cncn1)c1ccc(Cl)cc1Cl`: the MIC was determined as 0.4 µg/mL (≈ 0.758 µM) in assay [1] and 5 µg/mL (≈ 9.48 µM) in assay [2]. The Protection in the assay on Candida albicans [3] and in the assay on Candida albicans [4] was 100% throughout.
In the case of `C[C@@H](NC(=O)c1nnc(-c2ccc(Cl)cc2)o1)[C@](O)(Cn1cncn1)c1ccc(F)cc1F`, the results for the minimum inhibitory concentration (MIC) in assay [1] and in assay [2] were 49 µg/mL (≈ 103 µM) and above 80 µg/mL, respectively. The Protection was found to be 10% with Candida albicans [3] and 0% with Candida albicans [4].
Turning to `C[C@@H](NC(=O)c1nsc(-c2ccc(Cl)cc2)n1)[C@](O)(Cn1cncn1)c1ccc(F)cc1F`, the MIC was 1.4 µg/mL (≈ 2.85 µM) in assay [1] and above 80 µg/mL in assay [2]. Also, the Protection with Candida albicans [3] amounted to 80%; in the assay with Candida albicans [4], 10%.
For the compound `C[C@@H](NC(=O)c1cnn(-c2ccc(C(F)(F)F)cc2)c1N)[C@](O)(Cn1cncn1)c1ccc(F)cc1F`, the MIC in assay [1] amounted to 3.3 µg/mL (≈ 6.33 µM); in assay [2], 28 µg/mL (≈ 53.7 µM).
Take `C[C@@H](NC(=O)c1ccc(-c2cc(C(F)(F)F)nn2C)s1)[C@](O)(Cn1cncn1)c1ccc(F)cc1F`: the MIC in assay [1] amounted to 2.3 µg/mL (≈ 4.37 µM); in assay [2], 28 µg/mL (≈ 53.2 µM). Moreover, the Protection in the assay with Candida albicans [3] is given as 10%; with Candida albicans [4], 0%.
Regarding `C[C@@H](NC(=O)c1noc(-c2ccc(Cl)cc2)n1)[C@](O)(Cn1cncn1)c1ccc(F)cc1F`, the MIC in assay [1] was 2.1 µg/mL (≈ 4.42 µM); in assay [2], 32 µg/mL (≈ 67.4 µM). For the same compound, the Protection worked out at 100% in the assay with Candida albicans [3] and 10% with Candida albicans [4].
For `Cc1nc(-c2ccc(C#N)cc2)sc1C(=O)N(C)[C@H](C)[C@](O)(Cn1cncn1)c1ccc(F)cc1F`, the values for the minimum inhibitory concentration (MIC) in assay [1] and in assay [2] were 0.8 µg/mL (≈ 1.57 µM) and 4.5 µg/mL (≈ 8.85 µM), respectively. Moreover, the Protection with Candida albicans [3] and in the assay with Candida albicans [4] was 100% throughout.
For the compound `Cc1cc(-c2ccc(Cl)cc2)sc1C(=O)N[C@H](C)[C@](O)(Cn1cncn1)c1ccc(F)cc1F`, the minimal inhibitory concentration (MIC) came to 0.3 µg/mL (≈ 0.596 µM) in assay [1] and 0.7 µg/mL (≈ 1.39 µM) in assay [2]. The Protection in the assay with Candida albicans [3] is 100%; with Candida albicans [4], 20%.
The like results for `Cc1nc(-c2ccccc2)sc1C(=O)N[C@H](C)[C@](O)(Cn1cncn1)c1ccc(F)cc1F` were, in that order, 1.4 µg/mL (≈ 2.98 µM), 7.6 µg/mL (≈ 16.2 µM), 30% and 0%.
Regarding `Cc1nc(-c2ccc(Cl)cc2)n(C)c1C(=O)N[C@H](C)[C@](O)(Cn1cncn1)c1ccc(F)cc1F`, the MIC in assay [1] was 2.6 µg/mL (≈ 5.19 µM); in assay [2], 18 µg/mL (≈ 35.9 µM). The values for the Protection in the assay on Candida albicans [3] and in the assay on Candida albicans [4] were 100% and 0%, respectively.
Take `CC(=O)ONC(=N)c1ccc(-c2nc(C)c(C(=O)N[C@H](C)[C@](O)(Cn3cncn3)c3ccc(F)cc3F)s2)cc1`: the MIC turned out to be 14 µg/mL (≈ 24.6 µM) in assay [1] and 45 µg/mL (≈ 79 µM) in assay [2]. Further, the Protection with Candida albicans [3] came out at 70%; with Candida albicans [4], 0%.
Regarding `Cc1nc(Br)sc1C(=O)N[C@H](C)[C@](O)(Cn1cncn1)c1ccc(F)cc1F`, the figures for the MIC in assay [1] and in assay [2] were 4.6 µg/mL (≈ 9.74 µM) and 32 µg/mL (≈ 67.8 µM), respectively.
For `Cc1sc(-c2ccc(Cl)cc2)nc1C(=O)N[C@H](C)[C@](O)(Cn1cncn1)c1ccc(F)cc1F`, the MIC in assay [1] and in assay [2] was above 80 µg/mL each time.
For `CCCS(=O)(=O)c1csc(C(=O)N[C@H](C)[C@](O)(Cn2cncn2)c2ccc(F)cc2F)c1N`, the values for the minimal inhibitory concentration (MIC) in assay [1] and in assay [2] were 4.4 µg/mL (≈ 8.81 µM) and 23 µg/mL (≈ 46 µM), respectively.
Regarding `C[C@@H](n1cnc2cc(-c3ccc(-n4ncnn4)cc3)sc2c1=O)[C@](O)(Cn1cncn1)c1ccc(F)cc1F`, the minimal inhibitory concentration (MIC) in assay [1] is 1.9 µg/mL (≈ 3.47 µM); in assay [2], above 80 µg/mL.
